INS-1E ATP HTS: rescue of cytokine-induced death in INS-1E beta cells; INS-1E cytokine-induced death, ATP luminescence, 48 h; normalised: neutral wells 0, positive control 100; AID 488910; protection from cytokine-induced ATP loss, % at 10 µM; 0.1% of 20,000 active;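 active means mean replicate protection from cytokine-induced ATP loss at least 50% and at least 75% of replicates each reaching 50%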
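Assay system – rat INS-1E insulinoma cell line · Quantity – 8000 cells per well · Buffer or medium – RPMI without phenol red, 5% FBS · Schedule – 48 h co-treatment, 10 min post-lysis read · Technique – luminescent ATP assay (CellTiter-Glo)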
A1 apoptosis 2: compounds inhibiting A1, read as caspase activation; MEF A1-2A-BIM cells, caspase-Glo luminescence, 3 h; percent of clofoctol response, DMSO zero; caspase activation, % (no concentration beside the values); 24,000 tested, under 10 active; AID 2465; in the data active means caspase activation above about 5.9%
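Material: A1-2A-BIM-expressing MEF cells. Buffer or medium: RPMI-1640 plus 10% FBS. Incubation: cells settled overnight, compound exposure 3 h at 37 °C, 5% CO2. Signal: Caspase-Glo 3/7 luminescence, 1 h at room temperature.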
T cruzi HTS: intracellular Trypanosoma cruzi inhibition. activity score (inhibition), % at 5.01 µM. 4.9% of 22,000 active. intracellular Trypanosoma cruzi in host cells, plate reader. AID 651903; in the data active means activity score above about 55%;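 further: parasites and compound incubated about four days before reading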
A number is an active result; n = inactive; u = inconclusive; x = no result given. Shown is part of a subset that was picked to be rich in hits.

SMILES	INS-1E ATP HTS	A1 apoptosis 2	T cruzi HTS
C[C@H](CO)N1C[C@H](C)[C@H](CN(C)Cc2ccc(C(F)(F)F)cc2)Oc2ccc(NC(=O)Nc3ccccc3)cc2CC1=O	n	n	n
C[C@@H]1CN([C@H](C)CO)C(=O)c2cccc(NC(=O)CCCCCC(=O)Nc3ccccc3N)c2O[C@H]1CN(C)Cc1ccc(-c2ccccc2)cc1	n	x	71
C[C@@H]1CN([C@H](C)CO)C(=O)Cc2cc(NC(=O)Nc3ccc(C(F)(F)F)cc3)ccc2O[C@@H]1CN(C)Cc1ccccc1	n	x	69
C[C@H]1CN([C@@H](C)CO)C(=O)Cc2cc(NS(=O)(=O)c3ccc(Cl)cc3)ccc2O[C@H]1CN(C)Cc1ccc(Cl)c(Cl)c1	n	n	n
COc1ccc(S(=O)(=O)N(C)C[C@H]2OCCCC[C@@H](C)Oc3ccc(NC(=O)Nc4ccc(F)cc4)cc3C(=O)N([C@@H](C)CO)C[C@@H]2C)cc1	x	n	x
C[C@H](CO)N1C[C@H](C)[C@@H](CN(C)CC2CCCCC2)Oc2c(NC(=O)Nc3ccc(C(F)(F)F)cc3)cccc2C1=O	n	n	69
Cc1ccc(S(=O)(=O)N(C)C[C@H]2OCCCC[C@@H](C)Oc3ccc(NC(=O)CCC(F)(F)F)cc3C(=O)N([C@@H](C)CO)C[C@@H]2C)cc1	x	n	x
C[C@@H]1CN([C@H](C)CO)C(=O)c2cccc(NC(=O)C3CCOCC3)c2O[C@@H]1CN(C)Cc1ccncc1	n	n	n
C[C@H]1CN([C@@H](C)CO)C(=O)c2cccc(NC(=O)c3cnccn3)c2O[C@@H]1CN(C)Cc1ccc(C(=O)Nc2ccccc2N)cc1	n	n	u
C[C@@H]1CCCCO[C@@H](CN(C)C(=O)c2ccccc2)[C@H](C)CN([C@H](C)CO)C(=O)c2cc(NS(=O)(=O)c3ccccc3)ccc2O1	x	n	x
O=S(=O)(N[C@@H]1CCN(Cc2cccc(OCCO)c2)C1)c1cccc2cccnc12	x	n	x
C[C@H](CO)N1C[C@H](C)[C@H](CN(C)CC2CC2)Oc2ccc(NC(=O)Nc3cccc4ccccc34)cc2CC1=O	x	n	x
C[C@H]1CN([C@@H](C)CO)C(=O)c2cc(NS(=O)(=O)c3ccc(F)cc3)ccc2O[C@@H]1CN(C)S(=O)(=O)c1ccc(Cl)cc1	n	n	n
CNC[C@H]1Oc2c(NS(=O)(=O)c3c(C)noc3C)cccc2C(=O)N([C@H](C)CO)C[C@H]1C	n	n	n
C[C@@H]1CN([C@H](C)CO)C(=O)Cc2cc(NC(=O)Cc3cn(C)c4ccccc34)ccc2O[C@H]1CN(C)CC1CCCCC1	n	n	60
C[C@H](CO)N1C[C@H](C)[C@H](CN(C)CC2CCCCC2)Oc2c(NC(=O)CCCCCC(=O)Nc3ccccc3N)cccc2C1=O	n	n	n
O=C(N/N=C/c1cc(Br)cc(Br)c1O)c1ccccc1O	n	n	83
C[C@@H]1CN([C@@H](C)CO)C(=O)c2cccc(NC(=O)c3ccncc3)c2O[C@@H]1CN(C)Cc1ccc(C(=O)O)cc1	n	n	n
C[C@@H]1CCCCO[C@H](CN(C)S(=O)(=O)c2ccc(Cl)cc2)[C@@H](C)CN([C@H](C)CO)C(=O)c2cc(NC(=O)Nc3ccc(C(F)(F)F)cc3)ccc2O1	n	n	71
C[C@@H]1CN([C@@H](C)CO)C(=O)c2cccc(NC(=O)c3ccncc3)c2O[C@H]1CN(C)Cc1ccncc1	n	n	n
C[C@H](CO)N1C[C@H](C)[C@H](CN(C)C(=O)Nc2ccc3c(c2)OCO3)Oc2ncc(-c3cccc(C(F)(F)F)c3)cc2C1=O	x	x	67
C[C@@H]1CN([C@H](C)CO)C(=O)Cc2cc(NC(=O)Nc3ccc(F)cc3)ccc2O[C@@H]1CN(C)CC1CCCCC1	n	n	67
C[C@H](CO)N1C[C@H](C)[C@H](CN(C)C)Oc2c(NS(=O)(=O)c3ccccc3)cccc2C1=O	n	n	n
Cc1ccc(S(=O)(=O)Nc2ccc3c(c2)CC(=O)N([C@H](C)CO)C[C@H](C)[C@H](CN(C)Cc2ccc(Cl)c(Cl)c2)O3)cc1	n	n	n
C[C@@H]1CN([C@H](C)CO)C(=O)c2cccc(NC(=O)c3ccncc3)c2O[C@@H]1CN(C)C(=O)Nc1ccc(F)cc1	n	n	n
C[C@@H]1CN([C@H](C)CO)C(=O)c2cccc(NC(=O)C3CC3)c2O[C@@H]1CN(C)C(=O)NC1CCCCC1	n	n	n
COc1ccc(CN(C)C[C@H]2Oc3ccc(NS(=O)(=O)c4ccc(OC)cc4)cc3C(=O)N([C@@H](C)CO)C[C@@H]2C)cc1	n	n	n
